Some results are limits rather than exact numbers.

Ki app and Ki data for 15 compounds are collected here from ChEMBL document CHEMBL1124724, “Steroidal A ring aryl carboxylic acids: a new class of steroid 5 alpha-reductase inhibitors” (J Med Chem, 1990).

For assay [1], the target named is T1, Steroid 5-alpha-reductase (Rattus norvegicus, UniProt P24008+P31214).
T1 sequence (P24008 whole entry): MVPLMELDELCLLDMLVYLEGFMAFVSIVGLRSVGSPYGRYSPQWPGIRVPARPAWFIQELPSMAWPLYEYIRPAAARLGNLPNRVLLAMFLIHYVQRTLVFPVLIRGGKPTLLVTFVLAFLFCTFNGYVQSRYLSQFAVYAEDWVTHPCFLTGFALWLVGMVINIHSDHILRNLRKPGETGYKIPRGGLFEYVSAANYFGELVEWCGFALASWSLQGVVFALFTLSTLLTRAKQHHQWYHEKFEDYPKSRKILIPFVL
T1 sequence (P31214 whole entry): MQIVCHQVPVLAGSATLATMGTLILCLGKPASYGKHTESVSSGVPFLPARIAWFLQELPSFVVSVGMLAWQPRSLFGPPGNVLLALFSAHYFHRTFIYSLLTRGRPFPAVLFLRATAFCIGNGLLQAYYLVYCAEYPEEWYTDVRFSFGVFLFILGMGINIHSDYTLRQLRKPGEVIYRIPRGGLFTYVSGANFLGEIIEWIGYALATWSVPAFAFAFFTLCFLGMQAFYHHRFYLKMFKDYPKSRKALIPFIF
Nature of the assay: Inhibition of Steroid 5-alpha-reductase of rat ventral prostate tissue. It counts as tissue-based, Prostate gland. The essentials: (§1)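 Activity is total 5α-reduced products (DHT + ADIOL) by radiolabel after ethyl acetate extraction. Ki,app is given as a range across microsome preparations; >10 000 means under 50% inhibition at highest concentration.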

Assay [2] is described as follows: Inhibition of Steroid 5-alpha-reductase of benign hyperplastic human prostatic tissue. The settings on record: read-out: Ki app. The essentials:
(§2)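 Ethyl acetate quench with carrier steroids; product is DHT plus ADIOL from radiolabel split. Ki,app is given as a range over several microsome preparations; >10 000 means under 50% inhibition at top concentration.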

Assay [3] deals with T1, Steroid 5-alpha-reductase. The experiment in a line: In vitro inhibition against Steroid 5-alpha-reductase of whole rat ventral prostate tissue expressed as apparent inhibition constant. It counts as functional, tissue-based, Prostate gland. A digest of the protocol: as §1
Assay [4] concerns the target T2, 3-oxo-5-alpha-steroid 4-dehydrogenase 2 (Homo sapiens, UniProt P31213).
T2 sequence (P31213 whole entry): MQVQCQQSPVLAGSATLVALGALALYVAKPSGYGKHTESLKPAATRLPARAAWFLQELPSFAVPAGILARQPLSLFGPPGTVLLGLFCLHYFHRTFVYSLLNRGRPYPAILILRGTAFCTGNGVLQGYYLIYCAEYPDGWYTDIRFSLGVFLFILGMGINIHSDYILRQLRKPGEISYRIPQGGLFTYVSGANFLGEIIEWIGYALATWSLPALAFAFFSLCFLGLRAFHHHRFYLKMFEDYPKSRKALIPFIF
The experiment in a line: In vitro inhibition against Steroid 5-alpha-reductase of benign hyperplastic human prostatic tissue expressed as apparent inhibition constant. It is filed as functional. The settings on record: read-out: Ki app. The essentials: as §2

`CC(C)N(C(=O)[C@H]1CC[C@H]2[C@@H]3CCc4cc(C(=O)O)c(Br)cc4[C@H]3CC[C@]12C)C(C)C`: in assay [1], the Ki app was 260 nM. For the same compound, the Ki in assay [2] came out at 76 nM.
Taken in the same sequence, the figures for `CC(C)N(C(=O)[C@H]1CCC2C3C=Cc4cc(C(=O)O)ccc4C3CC[C@@]21C)C(C)C` (stereo not given in full) were 450 nM and 30 nM.
The matching figures for `CC(C)N(C(=O)[C@H]1CC[C@H]2[C@@H]3CCc4cc(C(=O)O)c(Cl)cc4[C@H]3CC[C@]12C)C(C)C`: 200 nM and 35 nM.
Taken in the same sequence, the figures for `CC(C)(C)NC(=O)[C@H]1CC[C@H]2[C@@H]3CCc4cc(C(=O)O)ccc4[C@H]3CC[C@]12C` were 150 nM and 43 nM.
In the case of `CC(C)N(C(=O)[C@H]1CC[C@H]2[C@@H]3CCc4c(ccc(C(=O)O)c4F)[C@H]3CC[C@]12C)C(C)C`, the Ki app in assay [1] is 500 nM. The Ki in assay [2] is 10 nM.
Taken in the same sequence, the figures for `CC(C)N(C(=O)[C@H]1CC[C@H]2[C@@H]3CCc4c(ccc(C(=O)O)c4C#N)[C@H]3CC[C@]12C)C(C)C` were > 10000 nM and 200 nM.
Consider `CC(C)N(C(=O)[C@H]1CC[C@H]2[C@@H]3CCc4cc(C(=O)O)c(C(=O)O)cc4[C@H]3CC[C@]12C)C(C)C`, for which the Ki app in assay [3] is given as > 10000 nM. For the same compound, in assay [4], the Ki worked out at 5000 nM.
Regarding `CC(C)N(C(=O)[C@H]1CC[C@H]2[C@@H]3CCc4cc(C(=O)O)c(C#N)cc4[C@H]3CC[C@]12C)C(C)C`, in assay [1], the Ki app came out at 950 nM. For the same compound, the Ki in assay [2] worked out at 65 nM.
Taken in the same sequence, the figures for `CC(C)N(C(=O)[C@H]1CC[C@H]2[C@@H]3CCc4cc(C(=O)O)ccc4[C@H]3CC[C@]12C)C(C)C` were 356 nM and 20 nM.
`CC(C)(C)NC(=O)C1=CCC2C3CCc4cc(C(=O)O)ccc4C3CC[C@]12C` (stereo not given in full) returned a Ki app in assay [1] of 200 nM. The Ki in assay [2] is 60 nM.
Taken in the same sequence, the figures for `Cc1cc2c(cc1C(=O)O)CC[C@@H]1[C@@H]2CC[C@]2(C)[C@@H](C(=O)N(C(C)C)C(C)C)CC[C@@H]12` were 340 nM and 60 nM.
As to `CC(C)N(C(=O)[C@H]1CC[C@H]2[C@@H]3CCc4c(ccc(C(=O)O)c4Br)[C@H]3CC[C@]12C)C(C)C`, in assay [1], the Ki app came to 1900 nM. In addition, the Ki in assay [2] stood at 212 nM.
Taken in the same sequence, the figures for `CC(C)N(C(=O)[C@H]1CC[C@H]2[C@@H]3CCc4c(ccc(C(=O)O)c4Cl)[C@H]3CC[C@]12C)C(C)C` were 900 nM and 120 nM.
Taken in the same sequence, the figures for `Cc1c(C(=O)O)ccc2c1CC[C@@H]1[C@@H]2CC[C@]2(C)[C@@H](C(=O)N(C(C)C)C(C)C)CC[C@@H]12` were 7000 nM and 260 nM.
Taken in the same sequence, the figures for `CC(C)N(C(=O)[C@H]1CCC2c3ccc4cc(C(=O)O)ccc4c3CC[C@@]21C)C(C)C` (stereo not given in full) were 350 nM and 36 nM.
